Measurements from ChEMBL document CHEMBL3769376, “Discovery of I-BRD9, a Selective Cell Active Chemical Probe for Bromodomain Containing Protein 9 Inhibition” (J Med Chem, 2016).
The source made the active and inactive calls. The rule behind the calls is not given here.

Legend:
[1] = biological target: D(1A) dopamine receptor (Homo sapiens) (UniProt P21728); experiment: Antagonist activity at human D1 dopamine receptor at <5 uM by TR-FRET assay
[2] = biological target: Sodium channel protein type 5 subunit alpha (Homo sapiens, UniProt Q14524); experiment: Inhibition of human Nav1.5 channel at <5 uM by electrophysiology
[3] = biological target: Potassium voltage-gated channel subfamily A member 5 (Homo sapiens) (UniProt P22460); experiment: Inhibition of human Kv1.5 channel at <5 uM by electrophysiology
Chain of Potassium voltage-gated channel subfamily A member 5 (Homo sapiens) (P22460 whole entry): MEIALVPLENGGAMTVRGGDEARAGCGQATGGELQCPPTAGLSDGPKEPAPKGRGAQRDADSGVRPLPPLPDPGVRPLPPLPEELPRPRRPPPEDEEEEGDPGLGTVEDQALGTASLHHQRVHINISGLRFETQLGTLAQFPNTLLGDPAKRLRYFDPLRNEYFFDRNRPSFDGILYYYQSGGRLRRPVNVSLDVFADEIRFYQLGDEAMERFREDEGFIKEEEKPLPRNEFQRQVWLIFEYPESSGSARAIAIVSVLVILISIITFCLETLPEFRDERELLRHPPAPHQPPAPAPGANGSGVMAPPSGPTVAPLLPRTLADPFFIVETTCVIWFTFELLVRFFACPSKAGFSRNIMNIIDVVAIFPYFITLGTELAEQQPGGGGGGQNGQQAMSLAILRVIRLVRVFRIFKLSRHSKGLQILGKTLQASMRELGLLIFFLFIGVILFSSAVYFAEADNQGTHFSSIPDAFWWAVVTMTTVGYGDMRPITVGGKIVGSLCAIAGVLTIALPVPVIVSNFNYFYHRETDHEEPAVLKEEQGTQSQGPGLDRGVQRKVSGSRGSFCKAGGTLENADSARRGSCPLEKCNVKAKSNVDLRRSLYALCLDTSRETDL

[4] = biological target: 3',5'-cyclic-AMP phosphodiesterase 4B (Homo sapiens) (UniProt Q07343); experiment: Inhibition of human PDE4B at <5 uM by luminescence assay
Chain of 3',5'-cyclic-AMP phosphodiesterase 4B (Homo sapiens) (Q07343 whole entry): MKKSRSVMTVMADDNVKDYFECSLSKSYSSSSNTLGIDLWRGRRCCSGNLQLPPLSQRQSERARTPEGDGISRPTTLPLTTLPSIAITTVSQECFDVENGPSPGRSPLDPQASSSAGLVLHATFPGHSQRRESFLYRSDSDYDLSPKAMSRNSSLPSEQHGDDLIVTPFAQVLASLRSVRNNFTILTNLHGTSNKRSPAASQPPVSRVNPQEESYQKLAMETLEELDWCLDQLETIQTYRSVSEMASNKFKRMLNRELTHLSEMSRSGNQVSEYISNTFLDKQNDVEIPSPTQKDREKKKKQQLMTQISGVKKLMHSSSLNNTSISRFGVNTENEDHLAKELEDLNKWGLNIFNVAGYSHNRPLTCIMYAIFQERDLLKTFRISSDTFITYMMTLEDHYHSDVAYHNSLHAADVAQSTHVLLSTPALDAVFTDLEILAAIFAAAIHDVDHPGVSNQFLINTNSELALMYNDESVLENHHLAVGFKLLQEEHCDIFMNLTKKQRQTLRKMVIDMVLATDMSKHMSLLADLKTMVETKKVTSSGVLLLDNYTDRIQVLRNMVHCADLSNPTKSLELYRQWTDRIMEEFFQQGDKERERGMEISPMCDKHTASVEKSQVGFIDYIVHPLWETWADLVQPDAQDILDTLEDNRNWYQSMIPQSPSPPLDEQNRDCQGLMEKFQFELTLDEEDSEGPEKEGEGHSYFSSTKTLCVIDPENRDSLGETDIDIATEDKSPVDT

[5] = biological target: T1, Bromodomain-containing protein 9 (Homo sapiens) (UniProt Q9H8M2); conditions: Kasumi 1, 10 uM
T1 sequence (whole entry): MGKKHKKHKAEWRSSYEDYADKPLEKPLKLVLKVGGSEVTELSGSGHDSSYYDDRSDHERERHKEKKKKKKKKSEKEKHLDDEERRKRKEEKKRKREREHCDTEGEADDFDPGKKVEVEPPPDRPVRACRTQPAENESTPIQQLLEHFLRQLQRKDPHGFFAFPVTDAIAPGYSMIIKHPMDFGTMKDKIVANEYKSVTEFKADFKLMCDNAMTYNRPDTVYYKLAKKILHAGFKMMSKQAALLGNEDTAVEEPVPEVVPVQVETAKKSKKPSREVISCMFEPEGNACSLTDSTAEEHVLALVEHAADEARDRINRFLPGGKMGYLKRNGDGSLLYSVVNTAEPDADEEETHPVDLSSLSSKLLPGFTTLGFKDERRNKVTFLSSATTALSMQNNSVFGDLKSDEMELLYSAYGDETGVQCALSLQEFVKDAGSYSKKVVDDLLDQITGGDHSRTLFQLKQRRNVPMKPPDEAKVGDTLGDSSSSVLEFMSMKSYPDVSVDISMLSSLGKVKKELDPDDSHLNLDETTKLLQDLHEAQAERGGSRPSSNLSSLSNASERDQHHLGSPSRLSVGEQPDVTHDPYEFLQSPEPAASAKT

[6] = biological target: Muscarinic acetylcholine receptor M2 (Homo sapiens) (UniProt P08172); experiment: Antagonist activity at human muscarinic 2 receptor assessed as change in intracellular calcium level at <5 uM by fluorescence assay; format: functional, cell-based
Chain of Muscarinic acetylcholine receptor M2 (Homo sapiens) (P08172 whole entry): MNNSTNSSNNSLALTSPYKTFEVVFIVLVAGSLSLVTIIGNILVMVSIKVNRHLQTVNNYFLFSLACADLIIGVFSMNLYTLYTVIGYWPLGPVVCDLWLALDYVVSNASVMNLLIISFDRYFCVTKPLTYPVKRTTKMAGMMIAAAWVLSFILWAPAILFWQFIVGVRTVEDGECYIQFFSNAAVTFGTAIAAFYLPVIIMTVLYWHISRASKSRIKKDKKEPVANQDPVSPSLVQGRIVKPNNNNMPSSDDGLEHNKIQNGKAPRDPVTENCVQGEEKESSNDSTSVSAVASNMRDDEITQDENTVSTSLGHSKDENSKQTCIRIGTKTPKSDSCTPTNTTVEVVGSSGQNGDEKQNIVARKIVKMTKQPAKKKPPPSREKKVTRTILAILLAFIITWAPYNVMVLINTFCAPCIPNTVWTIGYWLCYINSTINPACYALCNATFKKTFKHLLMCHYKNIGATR

Homo sapiens = organism: Homo sapiens; experiment: Antagonist activity at human GABA-A receptor at <5 uM by electrophysiology
[7] = Permeability of the compound by PAMPA; format: ADME; conditions: read-out: permeability
[8] = biological target: Bromodomain-containing protein 3 (Homo sapiens, UniProt Q15059); experiment: Inhibition of BRD3 in human HUT78 cells incubated for 45 mins by chemoproteomic competition binding assay; format: cell-based
Chain of Bromodomain-containing protein 3 (Q15059 whole entry): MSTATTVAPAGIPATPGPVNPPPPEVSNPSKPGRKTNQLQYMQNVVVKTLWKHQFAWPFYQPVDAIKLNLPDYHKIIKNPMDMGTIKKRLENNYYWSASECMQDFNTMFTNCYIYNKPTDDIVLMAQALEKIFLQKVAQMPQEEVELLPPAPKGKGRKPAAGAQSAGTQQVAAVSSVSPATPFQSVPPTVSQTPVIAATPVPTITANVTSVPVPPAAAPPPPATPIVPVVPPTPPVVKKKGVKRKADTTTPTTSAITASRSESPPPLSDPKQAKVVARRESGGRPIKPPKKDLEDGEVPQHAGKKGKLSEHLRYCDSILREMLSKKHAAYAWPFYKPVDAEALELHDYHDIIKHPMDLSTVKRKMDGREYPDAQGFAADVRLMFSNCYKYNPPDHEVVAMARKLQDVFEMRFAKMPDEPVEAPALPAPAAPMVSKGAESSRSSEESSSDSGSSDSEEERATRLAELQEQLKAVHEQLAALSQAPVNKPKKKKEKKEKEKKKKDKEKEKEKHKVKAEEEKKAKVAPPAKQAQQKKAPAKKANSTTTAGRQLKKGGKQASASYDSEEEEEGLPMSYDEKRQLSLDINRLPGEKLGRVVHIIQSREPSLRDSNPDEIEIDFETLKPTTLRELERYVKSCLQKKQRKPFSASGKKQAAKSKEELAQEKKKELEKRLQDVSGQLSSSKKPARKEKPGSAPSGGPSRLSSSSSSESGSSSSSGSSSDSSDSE
Procedure, shortened: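 Nuclear and tight-chromatin extracts were prepared from HuT78 cells grown in spinner flasks. Compound was spiked into the mixed extracts at a range of doses and incubated for 45 min at 4 °C. Extracts were then incubated with sepharose beads derivatised with 2.0 mM of an amine-bearing bromodomain ligand. Beads were washed with 0.2% NP-40 lysis buffer and eluted in SDS/DTT. BRD3 was read out by Western blot.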

[9] = biological target: Amine oxidase [flavin-containing] B (Homo sapiens, UniProt P27338); experiment: Inhibition of human MAO-B at <5 uM by FLINT assay
[10] = biological target: T1, Bromodomain-containing protein 9 (Homo sapiens); conditions: Kasumi 1, 10 uM; remark: listed apart in the source
[11] = biological target: Phosphatidylinositol 4,5-bisphosphate 3-kinase catalytic subunit gamma isoform (Homo sapiens) (UniProt P48736); experiment: Inhibition of human PI3Kgamma at <5 uM by TR-FRET assay
[12] = biological target: Muscarinic acetylcholine receptor M2 (Homo sapiens) (UniProt P08172); experiment: Agonist activity at human muscarinic 2 receptor assessed as change in intracellular calcium level at <5 uM by fluorescence assay; format: functional, cell-based
[13] = biological target: Sodium-dependent noradrenaline transporter (Homo sapiens) (UniProt P23975); experiment: Antagonist activity at human NE transporter at <5 uM by scintillation proximity assay
[14] = biological target: D(2) dopamine receptor (Homo sapiens) (UniProt P14416); experiment: Antagonist activity at human D2 dopamine receptor at <5 uM by scintillation proximity assay
Chain of D(2) dopamine receptor (Homo sapiens) (P14416 whole entry): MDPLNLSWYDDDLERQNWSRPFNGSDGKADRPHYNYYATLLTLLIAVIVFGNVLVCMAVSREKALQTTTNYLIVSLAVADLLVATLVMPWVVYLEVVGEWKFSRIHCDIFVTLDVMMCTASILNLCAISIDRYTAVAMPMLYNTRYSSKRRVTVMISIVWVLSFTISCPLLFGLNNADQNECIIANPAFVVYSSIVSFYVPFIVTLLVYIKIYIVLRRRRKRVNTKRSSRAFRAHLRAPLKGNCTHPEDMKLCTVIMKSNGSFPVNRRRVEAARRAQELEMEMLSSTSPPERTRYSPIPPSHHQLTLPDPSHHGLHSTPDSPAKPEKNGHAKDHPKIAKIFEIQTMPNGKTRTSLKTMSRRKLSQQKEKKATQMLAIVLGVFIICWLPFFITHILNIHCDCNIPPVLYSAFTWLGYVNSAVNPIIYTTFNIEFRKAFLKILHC

[15] = biological target: Kappa-type opioid receptor (Homo sapiens) (UniProt P41145); experiment: Agonist activity at human kappa opiod receptor at <5 uM by scintillation proximity assay
[16] = biological target: 5-hydroxytryptamine receptor 1B (Homo sapiens) (UniProt P28222); experiment: Agonist activity at human 5HT1B receptor at <5 uM by scintillation proximity assay
Chain of 5-hydroxytryptamine receptor 1B (Homo sapiens) (P28222 whole entry): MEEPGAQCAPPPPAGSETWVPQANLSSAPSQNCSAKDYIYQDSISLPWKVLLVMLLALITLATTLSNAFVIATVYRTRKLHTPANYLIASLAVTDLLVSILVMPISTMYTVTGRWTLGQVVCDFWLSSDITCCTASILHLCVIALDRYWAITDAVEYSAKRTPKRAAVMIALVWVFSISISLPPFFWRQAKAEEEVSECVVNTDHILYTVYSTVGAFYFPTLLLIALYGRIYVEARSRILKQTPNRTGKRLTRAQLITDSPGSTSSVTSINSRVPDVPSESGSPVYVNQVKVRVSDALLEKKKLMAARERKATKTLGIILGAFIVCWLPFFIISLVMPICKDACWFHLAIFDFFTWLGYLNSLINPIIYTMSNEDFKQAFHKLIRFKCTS

[17] = biological target: Glutamate receptor ionotropic, NMDA 2B (Homo sapiens) (UniProt Q13224); experiment: Antagonist activity at human NMDA 2B receptor assessed as change in intracellular calcium level at <5 uM by fluorescence assay; format: cell-based
[18] = biological target: Sodium-dependent serotonin transporter (Homo sapiens) (UniProt P31645); experiment: Antagonist activity at human SERT transporter at <5 uM by scintillation proximity assay
[19] = biological target: Acetylcholinesterase (Homo sapiens) (UniProt P22303); experiment: Inhibition of human acetylcholinesterase at <5 uM by mass spectrometry
[20] = biological target: T1, Bromodomain-containing protein 9 (Homo sapiens); conditions: Kasumi 1, 10 uM; remark: listed apart in the source
[21] = biological target: Beta-2 adrenergic receptor (Homo sapiens) (UniProt P07550); experiment: Agonist activity at human beta-2 adrenergic receptor at <5 uM by TR-FRET assay
[22] = biological target: 5-hydroxytryptamine receptor 2C (Homo sapiens) (UniProt P28335); experiment: Agonist activity at human 5HT2C receptor assessed as change in intracellular calcium level at <5 uM by fluorescence assay; format: functional, cell-based
Chain of 5-hydroxytryptamine receptor 2C (Homo sapiens) (P28335 whole entry): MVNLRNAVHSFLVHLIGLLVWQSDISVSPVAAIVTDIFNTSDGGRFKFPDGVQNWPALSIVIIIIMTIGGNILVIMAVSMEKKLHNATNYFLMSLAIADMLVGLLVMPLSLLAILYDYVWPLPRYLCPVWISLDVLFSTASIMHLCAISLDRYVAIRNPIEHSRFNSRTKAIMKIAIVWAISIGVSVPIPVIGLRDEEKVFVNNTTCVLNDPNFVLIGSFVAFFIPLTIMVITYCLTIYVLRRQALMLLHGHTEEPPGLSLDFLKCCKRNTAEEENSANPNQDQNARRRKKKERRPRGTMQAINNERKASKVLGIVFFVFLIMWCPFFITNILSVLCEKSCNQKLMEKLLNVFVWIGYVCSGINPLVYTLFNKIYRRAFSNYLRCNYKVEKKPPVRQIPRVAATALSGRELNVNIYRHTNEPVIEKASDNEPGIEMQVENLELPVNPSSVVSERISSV

[23] = biological target: 5-hydroxytryptamine receptor 2A (Homo sapiens) (UniProt P28223); experiment: Agonist activity at human 5HT2A receptor by assessed as change in intracellular calcium level at <5 uM by fluorescence assay; format: functional, cell-based
[24] = biological target: Aurora kinase B (Homo sapiens) (UniProt Q96GD4); experiment: Inhibition of human aurora B at <5 uM by IMAP assay
[25] = biological target: Voltage-gated inwardly rectifying potassium channel KCNH2 (Homo sapiens, UniProt Q12809); experiment: Inhibition of human ERG channel at <5 uM by electrophysiology
[26] = biological target: 5-hydroxytryptamine receptor 2C (Homo sapiens) (UniProt P28335); experiment: Antagonist activity at human 5HT2C receptor assessed as change in intracellular calcium level at <5 uM by fluorescence assay; format: functional, cell-based
[27] = biological target: 5-hydroxytryptamine receptor 1B (Homo sapiens) (UniProt P28222); experiment: Antagonist activity at human 5HT1B receptor at <5 uM by scintillation proximity assay
Cytochrome P450 3A4 = Cytochrome P450 3A4 (Homo sapiens, UniProt P08684); experiment: Inhibition of CYP3A4 (unknown origin) preincubated with substrate at <5 uM by mass spectrometry; format: ADME
[28] = biological target: Mu-type opioid receptor (Homo sapiens) (UniProt P35372); experiment: Agonist activity at human mu opiod receptor at <5 uM by scintillation proximity assay
[29] = biological target: cGMP-inhibited 3',5'-cyclic phosphodiesterase 3A (Homo sapiens) (UniProt Q14432); experiment: Inhibition of human PDE3A at <5 uM by luminescence assay
Chain of cGMP-inhibited 3',5'-cyclic phosphodiesterase 3A (Homo sapiens) (Q14432 whole entry): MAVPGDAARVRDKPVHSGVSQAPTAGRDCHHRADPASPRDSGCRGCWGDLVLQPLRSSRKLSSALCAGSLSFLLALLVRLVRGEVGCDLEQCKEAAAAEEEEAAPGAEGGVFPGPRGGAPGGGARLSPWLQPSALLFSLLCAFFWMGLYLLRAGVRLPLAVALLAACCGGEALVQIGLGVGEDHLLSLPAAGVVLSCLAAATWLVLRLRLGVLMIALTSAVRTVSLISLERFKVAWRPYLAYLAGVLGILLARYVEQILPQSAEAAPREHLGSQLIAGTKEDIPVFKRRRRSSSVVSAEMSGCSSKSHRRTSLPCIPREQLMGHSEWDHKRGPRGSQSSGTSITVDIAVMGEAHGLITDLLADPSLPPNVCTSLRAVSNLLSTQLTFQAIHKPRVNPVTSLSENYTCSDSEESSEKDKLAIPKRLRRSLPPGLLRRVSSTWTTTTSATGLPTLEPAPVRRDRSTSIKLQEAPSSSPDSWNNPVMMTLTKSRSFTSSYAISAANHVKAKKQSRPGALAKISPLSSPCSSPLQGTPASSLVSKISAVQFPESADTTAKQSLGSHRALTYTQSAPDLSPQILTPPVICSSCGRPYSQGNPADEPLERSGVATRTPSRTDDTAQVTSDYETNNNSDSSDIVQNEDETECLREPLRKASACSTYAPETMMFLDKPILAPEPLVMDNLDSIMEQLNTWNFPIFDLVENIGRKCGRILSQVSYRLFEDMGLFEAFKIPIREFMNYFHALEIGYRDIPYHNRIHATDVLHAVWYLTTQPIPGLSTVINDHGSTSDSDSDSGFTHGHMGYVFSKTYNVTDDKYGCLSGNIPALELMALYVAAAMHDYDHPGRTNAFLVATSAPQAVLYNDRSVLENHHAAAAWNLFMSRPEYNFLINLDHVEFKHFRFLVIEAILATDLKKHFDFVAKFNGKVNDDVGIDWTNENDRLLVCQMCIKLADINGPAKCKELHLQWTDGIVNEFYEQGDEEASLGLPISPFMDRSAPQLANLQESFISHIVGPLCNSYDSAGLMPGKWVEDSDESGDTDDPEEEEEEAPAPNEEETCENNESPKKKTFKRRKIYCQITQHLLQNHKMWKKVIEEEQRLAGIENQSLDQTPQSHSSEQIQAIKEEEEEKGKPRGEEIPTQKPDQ

[30] = biological target: Tyrosine-protein kinase Lck (Homo sapiens) (UniProt P06239); experiment: Inhibition of human LCK at <5 uM by IMAP assay

## CCn1cc(-c2cccc(C(F)(F)F)c2)c2sc(C(=N)NC3CCS(=O)(=O)CC3)cc2c1=O
[1]
  inhibition: inactive
[2]
  inhibition (INH): Not Active
[3]
  inhibition: inactive
[4]
  inhibition: inactive
[5]
  inhibition: Active
[6]
  inhibition: inactive
Homo sapiens
  inhibition: inactive
[7]
  Papp: 21 ×10⁻⁶ cm/s
[8]
  IC50: > 50.1 µM
[9]
  inhibition (INH): Not Active
[10]
  inhibition: Active
[11]
  inhibition: inactive
[12]
  Activity: inactive
[13]
  inhibition: inactive
[14]
  inhibition: inactive
[15]
  Activity: inactive
[16]
  Activity: inactive
[17]
  inhibition: inactive
[18]
  inhibition: inactive
[19]
  inhibition: inactive
[20]
  inhibition: Active
[21]
  Activity: inactive
[22]
  Activity: inactive
[23]
  Activity: inactive
[24]
  inhibition: inactive
[25]
  inhibition (INH): Not Active
[26]
  inhibition: inactive
[27]
  inhibition: inactive
Cytochrome P450 3A4
  inhibition (INH): Not Active
[28]
  Activity: inactive
[29]
  inhibition: inactive
[30]
  inhibition: inactive
